Each structure is given as a SMILES string.

A short description of series [1]: The 2(APTT) value is defined as the concentration of compound in plasma required to double the activated partial thromboplastin time in human. In kind it is functional. The method in brief:
(§1)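 2 × APTT is the inhibitor concentration in plasma required to double the activated partial thromboplastin time.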

Series [2] concerns the target Plasma kallikrein (Homo sapiens, UniProt P03952). In words: Binding affinity was evaluated on serine protease plasma kallikrein. The class given is cell-free.
Series [3] in a line: Oral bioavailability in rat when dosed in a suspension of 1% methocel. The class given is ADME, organism-based. Conditions: in vivo. Put shortly: (§2)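 Fasted animals (24 h without food). Oral dose by gavage as a 1% methocel suspension. Intravenous dose given by indwelling jugular vein cannula in rat and by peripheral venipuncture in dog and cynomolgus monkey, in saline or 20% PEG 200. iv/po doses in mg/kg: rat 2/10, 5/20 or 5/12; dog 2/5 or 1/5; monkey 1/5. F (%) is the mean of at least three determinations.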

For series [4], the target named is T1, Chymotrypsinogen A (Bos taurus, UniProt P00766). In words: Binding affinity was evaluated on serine protease Chymotrypsinogen. In kind it is single protein.
For series [5], the target named is T2, Serine protease 1 (Homo sapiens, UniProt P07477). Put plainly: Binding affinity was evaluated on serine protease trypsin.
T2 sequence (P07477 whole entry): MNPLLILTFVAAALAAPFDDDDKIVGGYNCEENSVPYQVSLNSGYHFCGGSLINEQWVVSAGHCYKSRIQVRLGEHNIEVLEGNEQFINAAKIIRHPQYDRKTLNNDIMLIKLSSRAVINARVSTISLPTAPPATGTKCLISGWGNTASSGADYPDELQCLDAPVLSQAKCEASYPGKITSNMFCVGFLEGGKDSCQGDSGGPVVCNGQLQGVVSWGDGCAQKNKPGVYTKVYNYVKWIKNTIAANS
The target in series [6] is Tissue-type plasminogen activator (Homo sapiens, UniProt P00750). In words: Binding affinity was evaluated on serine protease TPA.
Sequence of Tissue-type plasminogen activator (P00750 whole entry): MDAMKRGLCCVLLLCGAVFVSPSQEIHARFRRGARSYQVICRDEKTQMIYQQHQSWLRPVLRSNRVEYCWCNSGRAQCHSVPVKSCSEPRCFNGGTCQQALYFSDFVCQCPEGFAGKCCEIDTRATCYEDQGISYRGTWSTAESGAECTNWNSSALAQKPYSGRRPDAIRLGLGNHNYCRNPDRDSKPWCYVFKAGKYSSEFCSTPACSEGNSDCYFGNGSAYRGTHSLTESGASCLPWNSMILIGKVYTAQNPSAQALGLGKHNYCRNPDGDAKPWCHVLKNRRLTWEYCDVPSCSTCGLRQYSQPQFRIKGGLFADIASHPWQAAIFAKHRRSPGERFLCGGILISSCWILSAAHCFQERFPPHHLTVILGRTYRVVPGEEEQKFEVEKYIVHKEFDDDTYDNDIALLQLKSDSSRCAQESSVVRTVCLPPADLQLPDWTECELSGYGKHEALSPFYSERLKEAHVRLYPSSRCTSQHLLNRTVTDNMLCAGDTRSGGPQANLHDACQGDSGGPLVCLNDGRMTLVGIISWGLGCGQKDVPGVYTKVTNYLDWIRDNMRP
Series [7] addresses Prothrombin (Homo sapiens, UniProt P00734). In words: Binding affinity was evaluated on serine protease thrombin.
A short description of series [8]: Partition coefficient (logP). In kind it is physicochemical. To be noted: octanol/water. Put shortly: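 Log P determined experimentally by standard octanol/water partitioning.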
The species named for series [9] is Homo sapiens. Put plainly: Concentration of compound in plasma required to double the activated partial thromboplastin time in human measured as 2(APTT) value. The class given is functional, cell-free. The method in brief:
as §1

For series [10], the species on record is Rattus norvegicus. In words: The final concentration in plasma of rat carotid artery FeCl3 induced thrombosis model. In kind it is ADME, organism-based. The method in brief:
(§3)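 Rat carotid artery FeCl₃-induced thrombosis model. Compound in saline vehicle infused iv at 10 μg/kg/min for 120 min before the FeCl₃ insult. Plasma drug concentration measured. Saline vehicle controls run alongside.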

Series [11] concerns the target Plasminogen (Homo sapiens, UniProt P00747). Put plainly: Binding affinity was evaluated on serine protease plasmin.
Series [12] is filed under the species Homo sapiens. Put plainly: % Free drug present in human plasma. The class given is ADME, organism-based.
The species named for series [13] is Rattus norvegicus. Put plainly: (§4) % Free drug present in rat plasma. The class given is ADME, organism-based.
Series [14] in a line: Oral bioavailability in rats when dosed in a suspension of 1% methocel. The class given is ADME, organism-based. Conditions: rat, in vivo. Put shortly: as §2
Series [15] in a line: Oral bioavailability in dog (dosed in a suspension of 1% methocel). In kind it is ADME, organism-based, Canis lupus familiaris. Conditions: in vivo. Put shortly:
as §2

The species entered for series [16] is Rattus norvegicus. Put plainly: Concentration of compound in plasma required to double the activated partial thromboplastin time in rat measured as 2(APTT) value. In kind it is functional, cell-free. The method in brief: as §1
The species entered for series [17] is Rattus norvegicus. Described as §4. The class given is functional.
The nature of series [18]: The concentration in plasma. In kind it is ADME, cell-free. The method in brief: as §3
The nature of series [19]: Oral bioavailability in cynomolgus monkey (dosed in a suspension of 1% methocel). In kind it is ADME, organism-based, Macaca fascicularis. Conditions: in vivo. Put shortly: as §2
Series [20] in a line: Oral bioavailability in cynomolgus monkey (dose 5 mg/kg). The class given is ADME, organism-based, Macaca fascicularis. To be noted: in vivo. The method in brief:
as §2

Series [21] addresses T1, Chymotrypsinogen A. In words: Selectivity was evaluated as the binding affinity between thrombin versus Chymotrypsinogen.
The target of series [22] is T2, Serine protease 1. In words: Selectivity was evaluated as the binding affinity between thrombin versus trypsin.

Sequence of Plasminogen (P00747 97-580 limits assumed): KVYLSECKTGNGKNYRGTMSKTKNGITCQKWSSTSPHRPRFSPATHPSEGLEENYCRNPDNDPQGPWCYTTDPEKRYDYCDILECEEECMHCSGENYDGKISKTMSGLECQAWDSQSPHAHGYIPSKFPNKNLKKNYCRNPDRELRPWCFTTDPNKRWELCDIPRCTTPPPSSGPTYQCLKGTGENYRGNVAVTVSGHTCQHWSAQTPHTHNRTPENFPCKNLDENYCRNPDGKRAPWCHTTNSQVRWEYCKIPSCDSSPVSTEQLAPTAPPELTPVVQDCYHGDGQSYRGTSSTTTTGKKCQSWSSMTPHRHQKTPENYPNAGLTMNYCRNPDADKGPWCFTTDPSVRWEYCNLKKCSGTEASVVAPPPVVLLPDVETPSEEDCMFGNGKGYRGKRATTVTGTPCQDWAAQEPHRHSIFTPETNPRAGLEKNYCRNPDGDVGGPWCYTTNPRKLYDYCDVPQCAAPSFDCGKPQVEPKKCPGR
Sequence of Plasminogen (P00747 581-810 limits assumed): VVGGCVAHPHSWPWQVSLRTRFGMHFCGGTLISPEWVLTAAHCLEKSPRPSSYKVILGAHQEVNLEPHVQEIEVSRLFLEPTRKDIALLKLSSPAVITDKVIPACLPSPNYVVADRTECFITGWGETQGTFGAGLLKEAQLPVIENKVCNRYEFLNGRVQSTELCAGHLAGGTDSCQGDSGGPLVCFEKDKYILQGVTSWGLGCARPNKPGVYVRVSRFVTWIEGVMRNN
Sequence of Plasma kallikrein (P03952 20-390 limits assumed): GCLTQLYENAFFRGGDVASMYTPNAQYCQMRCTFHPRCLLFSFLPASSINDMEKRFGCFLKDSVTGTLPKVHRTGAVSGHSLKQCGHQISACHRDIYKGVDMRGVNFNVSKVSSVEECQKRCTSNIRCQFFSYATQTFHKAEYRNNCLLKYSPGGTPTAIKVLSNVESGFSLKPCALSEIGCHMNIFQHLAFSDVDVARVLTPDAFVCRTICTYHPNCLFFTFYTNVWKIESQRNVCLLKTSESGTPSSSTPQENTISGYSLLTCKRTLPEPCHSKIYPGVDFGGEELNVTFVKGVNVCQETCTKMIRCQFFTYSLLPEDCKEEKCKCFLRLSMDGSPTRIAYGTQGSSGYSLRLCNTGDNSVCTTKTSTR
Sequence of Plasma kallikrein (P03952 391-638 limits assumed): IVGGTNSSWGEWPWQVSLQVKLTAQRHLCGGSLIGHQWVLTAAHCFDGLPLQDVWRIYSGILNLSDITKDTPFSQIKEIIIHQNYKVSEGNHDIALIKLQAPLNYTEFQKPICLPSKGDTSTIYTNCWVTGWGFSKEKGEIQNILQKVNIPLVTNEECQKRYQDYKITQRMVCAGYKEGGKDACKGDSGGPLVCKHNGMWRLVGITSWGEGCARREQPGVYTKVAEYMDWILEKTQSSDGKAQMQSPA

Consider `CC1CNc2c(cccc2S(=O)(=O)N[C@@H](CCCNC(=N)N)C(=O)N2CCC(C)C[C@@H]2C(=O)O)C1` (single isomer, unassigned) [ARGATROBAN], for which, in series [1], the “2*APTT” value is 0.28 µM.

As to `N[C@@H](C(=O)N1CCC[C@H]1C(=O)NCc1cc(Cl)ccc1Cl)C1CCCCC1`, the Ki (as a rule, the equilibrium dissociation constant of an inhibitor or competing ligand from its target) in [2] was found to be 586 µM; in series [4] it was 49 µM; in series [5], 29 µM; in [6] it was 19 µM; in series [7], 0.005 µM; in series [11], 691 µM. Further, the bioavailability – broadly, the share of a dose that reaches the circulation, judged against a reference dose that is usually intravenous – in [3] was determined as 23%. Moreover, in series [8], the lipophilicity (logP) (as a rule, a log measure of how a compound divides between an organic and an aqueous phase) is 2.63. For the same compound, the Concentration in [9] was 0.95 µM. Besides, the concentration in series [10] was found to be 329 nM. Moreover, the values for the Free in series [12] and in [13] were 4% and 9%, respectively.

The compound `CCN(CC)C(=O)CN[C@@H](C(=O)N1CCC[C@H]1C(=O)NCc1ccccc1Cl)C1CCCCC1` had a Ki in [7] of 0.02 µM.

Turning to `CCOC(=O)COc1ccc(Cl)cc1CNC(=O)[C@@H]1CCCN1C(=O)[C@H](N)C1CCCCC1`, in series [7], the Ki was found to be 0.00045 µM.

In the case of `CCN(CC)C(=O)CN[C@@H](C(=O)N1CCC[C@H]1C(=O)NCc1cc(Cl)ccc1Cl)C1CCCCC1`, the Ki in [2] was 399 µM; in series [4], 174 µM; in [5] it was 27 µM; in [6], 29 µM; in series [7], 0.00031 µM; in [11], 244 µM. In series [14], this compound yielded a bioavailability of 10%. The logP in series [8] turned out to be 2.67. Also, the concentration in series [10] amounted to 245 nM.

In the case of `CCNC(=O)COc1ccc(Cl)cc1CNC(=O)[C@@H]1CCCN1C(=O)[C@H](N)C1CCCCC1`, the bioavailability is 40% in series [15], 10% in series [3], 63% in series [19] and 63% in series [20]. Also, the Concentration in series [16] is 0.38 µM; in [9] it was 0.41 µM. Further, the Ki in series [4] was found to be 71 µM; in series [5], 23 µM. For the same compound, the Free stood at 14% in series [17] and 15% in series [12]. Moreover, the concentration in [18] worked out at 794 nM. Besides, in series [8], the logP was determined as 2.07.

With `NC(C(=O)N1CCC[C@H]1C(=O)NCc1cc(Cl)ccc1Cl)C(c1ccccc1)c1ccccc1` (stereo partly specified), the Ki in series [21] is above 50 µM; in series [22], 7 µM. In series [15], this compound displayed a bioavailability of 45%. This compound also displayed a logP in series [8] above 3.1.

Take `N[C@@H](C(=O)N1CCC[C@H]1C(=O)NCc1cc(Cl)ccc1OCC(=O)NC1CC1)C1CCCCC1`: the Ki was determined as 79 µM in [2]; 67 µM in series [4]; 18 µM in series [5]; 36 µM in [6]; 113 µM in series [11]. In addition, the bioavailability in series [3] is 20%; in series [19] it was 34%; in series [20] it was 34%. Besides, the Concentration in [16] worked out at 0.42 µM; in series [9], 0.35 µM. Besides, the Free in series [17] is 11%; in series [12] it was 12%. Also, the logP in [8] is 2.04.

Turning to `NC(=O)COc1ccc(Cl)cc1CNC(=O)[C@@H]1CCCN1C(=O)[C@H](N)C1CCCCC1`, the Ki was 816 µM in [2]; 131 µM in [4]; 9 µM in [5]; 11 µM in series [6]; 0.0005 µM in [7]; 152 µM in series [11]. Moreover, the results for the Concentration in [16] and in series [9] were 0.31 µM and 0.25 µM, respectively. The same compound yielded a logP in series [8] of 1.96. In addition, the concentration in [10] turned out to be 726 nM. Further, the Free was 26% in series [12] and 7% in series [13].

Consider `N[C@@H](C(=O)N1CCC[C@H]1C(=O)NCc1cc(Cl)ccc1O)C1CCCCC1`, for which, in [7], the Ki was 0.0025 µM.
